Measurements taken from ChEMBL document CHEMBL4689842, “EUbOPEN Chemogenomics Library wave 1” (2021).

System: U2OS
Assay: Multiplex assay against U2OS
Assay type: toxicity, cell-based
Settings: human
How it was run: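 Values for tubulin, mitochondrial-mass and membrane-permeability phenotypes are per cents of cells with healthy nuclei. These cells were identified by CellPathfinder machine-learning gating of live cells that had been stained at seeding with Hoechst33342, BioTracker Green Microtubule Cytoskeleton Dye, MitoTracker Red and Annexin V Alexa Fluor 680 and imaged on a CQ1 microscope at 37°C and 5% CO2 after compound addition. The gating first set Hoechst high-intensity objects apart from normal cells, then split normal cells into healthy, pyknosed or fragmented nuclei, and pyknosed cells into mitotic or apoptotic.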

[1] = 12 h, 1 µM, compound concentration 1 uM, replicate 1
[2] = 12 h, 1 µM, compound concentration 1 uM, replicate 2
[3] = 12 h, 10 µM, compound concentration 10 uM, replicate 1
[4] = 12 h, 10 µM, compound concentration 10 uM, replicate 2
[5] = 24 h, 1 µM, compound concentration 1 uM, replicate 1
[6] = 24 h, 1 µM, compound concentration 1 uM, replicate 2
[7] = 24 h, 10 µM, compound concentration 10 uM, replicate 1
[8] = 24 h, 10 µM, compound concentration 10 uM, replicate 2
[9] = 48 h, 1 µM, compound concentration 1 uM, replicate 1
[10] = 48 h, 1 µM, compound concentration 1 uM, replicate 2
[11] = 48 h, 10 µM, compound concentration 10 uM, replicate 1
[12] = 48 h, 10 µM, compound concentration 10 uM, replicate 2

CC[C@H](C)C(=O)O[C@H]1C[C@@H](C)C=C2C=C[C@H](C)[C@H](CC[C@@H]3C[C@@H](O)CC(=O)O3)[C@H]21 [LOVASTATIN]
Population Apoptotic (%) [1]: 21% | Population Fragmented Nuclei (%) [1]: 13% | Population Healthy Nuclei (%) [1]: 76% | Population Hoechst High Intensity Objects (%) [1]: 12% | Population Membrane Permeable-Phenotype (%) [1]: 7% | Population Mitochondria Different-Phenotype (%) [1]: 5% | Population Mitotic Cells (%) [1]: 78% | Population Normal (%) [1]: 87% | Population Pyknosed Nuclei (%) [1]: 9% | Population Tubulin-Different-Phenotype (%) [1]: 13% | Total Cell Count [1]: 140 | Population Apoptotic (%) [2]: 25% | Population Fragmented Nuclei (%) [2]: 22% | Population Healthy Nuclei (%) [2]: 68% | Population Hoechst High Intensity Objects (%) [2]: 11% | Population Membrane Permeable-Phenotype (%) [2]: 3% | Population Mitochondria Different-Phenotype (%) [2]: 6% | Population Mitotic Cells (%) [2]: 75% | Population Normal (%) [2]: 88% | Population Pyknosed Nuclei (%) [2]: 8% | Population Tubulin-Different-Phenotype (%) [2]: 3% | Total Cell Count [2]: 87 | Population Apoptotic (%) [3]: 31% | Population Fragmented Nuclei (%) [3]: 20% | Population Healthy Nuclei (%) [3]: 68% | Population Hoechst High Intensity Objects (%) [3]: 10% | Population Membrane Permeable-Phenotype (%) [3]: 9% | Population Mitochondria Different-Phenotype (%) [3]: 14% | Population Mitotic Cells (%) [3]: 68% | Population Normal (%) [3]: 89% | Population Pyknosed Nuclei (%) [3]: 11% | Population Tubulin-Different-Phenotype (%) [3]: 12% | Total Cell Count [3]: 163 | Population Apoptotic (%) [4]: 100% | Population Fragmented Nuclei (%) [4]: 4% | Population Healthy Nuclei (%) [4]: 90% | Population Hoechst High Intensity Objects (%) [4]: 8% | Population Membrane Permeable-Phenotype (%) [4]: 10% | Population Mitochondria Different-Phenotype (%) [4]: 12% | Population Mitotic Cells (%) [4]: 0% | Population Normal (%) [4]: 91% | Population Pyknosed Nuclei (%) [4]: 4% | Population Tubulin-Different-Phenotype (%) [4]: 20% | Total Cell Count [4]: 54 | Population Apoptotic (%) [5]: 18% | Population Fragmented Nuclei (%) [5]: 6% | Population Healthy Nuclei (%) [5]: 84% | Population Hoechst High Intensity Objects (%) [5]: 7% | Population Membrane Permeable-Phenotype (%) [5]: 6% | Population Mitochondria Different-Phenotype (%) [5]: 8% | Population Mitotic Cells (%) [5]: 81% | Population Normal (%) [5]: 92% | Population Pyknosed Nuclei (%) [5]: 8% | Population Tubulin-Different-Phenotype (%) [5]: 14% | Total Cell Count [5]: 144 | Population Apoptotic (%) [6]: 40% | Population Fragmented Nuclei (%) [6]: 22% | Population Healthy Nuclei (%) [6]: 70% | Population Hoechst High Intensity Objects (%) [6]: 9% | Population Membrane Permeable-Phenotype (%) [6]: 0% | Population Mitochondria Different-Phenotype (%) [6]: 4% | Population Mitotic Cells (%) [6]: 60% | Population Normal (%) [6]: 90% | Population Pyknosed Nuclei (%) [6]: 7% | Population Tubulin-Different-Phenotype (%) [6]: 4% | Total Cell Count [6]: 93 | Population Apoptotic (%) [7]: 25% | Population Fragmented Nuclei (%) [7]: 13% | Population Healthy Nuclei (%) [7]: 76% | Population Hoechst High Intensity Objects (%) [7]: 6% | Population Membrane Permeable-Phenotype (%) [7]: 8% | Population Mitochondria Different-Phenotype (%) [7]: 7% | Population Mitotic Cells (%) [7]: 75% | Population Normal (%) [7]: 93% | Population Pyknosed Nuclei (%) [7]: 9% | Population Tubulin-Different-Phenotype (%) [7]: 9% | Total Cell Count [7]: 204 | Population Apoptotic (%) [8]: 28% | Population Fragmented Nuclei (%) [8]: 8% | Population Healthy Nuclei (%) [8]: 79% | Population Hoechst High Intensity Objects (%) [8]: 7% | Population Mitochondria Different-Phenotype (%) [8]: 4% | Population Mitotic Cells (%) [8]: 71% | Population Normal (%) [8]: 92% | Population Pyknosed Nuclei (%) [8]: 11% | Population Tubulin-Different-Phenotype (%) [8]: 23% | Total Cell Count [8]: 74 | Population Apoptotic (%) [9]: 41% | Population Fragmented Nuclei (%) [9]: 4% | Population Healthy Nuclei (%) [9]: 89% | Population Hoechst High Intensity Objects (%) [9]: 3% | Population Membrane Permeable-Phenotype (%) [9]: 4% | Population Mitochondria Different-Phenotype (%) [9]: 8% | Population Mitotic Cells (%) [9]: 58% | Population Normal (%) [9]: 96% | Population Pyknosed Nuclei (%) [9]: 5% | Population Tubulin-Different-Phenotype (%) [9]: 11% | Total Cell Count [9]: 129 | Population Apoptotic (%) [10]: 0% | Population Fragmented Nuclei (%) [10]: 10% | Population Healthy Nuclei (%) [10]: 87% | Population Hoechst High Intensity Objects (%) [10]: 7% | Population Membrane Permeable-Phenotype (%) [10]: 1% | Population Mitochondria Different-Phenotype (%) [10]: 5% | Population Mitotic Cells (%) [10]: 100% | Population Normal (%) [10]: 92% | Population Pyknosed Nuclei (%) [10]: 2% | Population Tubulin-Different-Phenotype (%) [10]: 7% | Total Cell Count [10]: 89 | Population Apoptotic (%) [11]: 40% | Population Fragmented Nuclei (%) [11]: 12% | Population Healthy Nuclei (%) [11]: 78% | Population Hoechst High Intensity Objects (%) [11]: 4% | Population Membrane Permeable-Phenotype (%) [11]: 3% | Population Mitochondria Different-Phenotype (%) [11]: 5% | Population Mitotic Cells (%) [11]: 60% | Population Normal (%) [11]: 95% | Population Pyknosed Nuclei (%) [11]: 8% | Population Tubulin-Different-Phenotype (%) [11]: 4% | Total Cell Count [11]: 300 | Population Apoptotic (%) [12]: 33% | Population Fragmented Nuclei (%) [12]: 3% | Population Healthy Nuclei (%) [12]: 89% | Population Hoechst High Intensity Objects (%) [12]: 7% | Population Membrane Permeable-Phenotype (%) [12]: 6% | Population Mitochondria Different-Phenotype (%) [12]: 6% | Population Mitotic Cells (%) [12]: 66% | Population Normal (%) [12]: 92% | Population Pyknosed Nuclei (%) [12]: 7% | Population Tubulin-Different-Phenotype (%) [12]: 21% | Total Cell Count [12]: 96
